# Assay outcomes: PubChem, several laboratories
# SMARCA2 activ: SMARCA2 function activation, primary screen; MG213 cells, MMTV-luciferase reporter, dexamethasone, overnight; activation, % at 9.1 µM; 370,000 compounds, 1% hits; AID 652017; in the data active = activation above about 7.8%
# ARFGAP1 inhibitor: inhibitors of rat ARFGAP1; 360,000 compounds, 0.26% hits; inhibition, % at 16.5 µM; Arfgap1-stimulated ARF1 GTP hydrolysis, GDP FP detection; Q62848;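 active = inhibition above a per-plate limit, mean inhibition of low control wells plus 3 SD, cut at about 25% in these data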
# Target sequence (Q62848 1-136 limits assumed): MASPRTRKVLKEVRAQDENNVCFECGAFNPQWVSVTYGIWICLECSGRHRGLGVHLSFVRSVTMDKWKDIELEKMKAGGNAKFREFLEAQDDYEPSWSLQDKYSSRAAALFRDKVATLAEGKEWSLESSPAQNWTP
#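 system = rat Arfgap1 catalytic domain, aa 1-136 | technique = FP, GDP Alexa 633 tracer displaced from anti-GDP antibody, 620/688 nm | compound = one concentration, 16.5 µM, DMSO 1.26% | medium = HEPES-based buffer, pH 7.5 | timing = compound-enzyme preincubation 20 min, reaction 120 min, detection 60 min, 25 °C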
# esBAF inh: inhibitors of esBAF chromatin remodeling in mouse ES cells; Bmi1-luciferase knock-in reporter, 24 h; 100% = twice the neutral-well signal; reporter increase, % at 12.5 µM; 350,000 compounds, 2% hits; AID 602393; in the data active = activation above about 40%;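 note: a rise in the Bmi1 reporter signal indicates esBAF inhibition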
# ASAP1 GAP inh: ASAP1 ArfGAP inhibition; Q9ULH1; inhibition, % at 16.5 µM; 360,000 compounds, 0.19% hits; ASAP1-stimulated ARF1 GTP hydrolysis, GDP FP detection; in the data active = inhibition above about 25%
# ARFGAP1 confirm: confirmation of rat ARFGAP1 inhibitors; shares compounds with ARFGAP1 inhibitor; ARFGAP1-stimulated ARF1 GTP hydrolysis, GDP tracer FP; inhibition, % at 16.5 µM; 890 compounds, 30% hits;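 active = average inhibition over triplicates above the hit cutoff set in the earlier primary screen, cut at about 25% in these data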
# Target sequence (Q62848 whole entry, looked up): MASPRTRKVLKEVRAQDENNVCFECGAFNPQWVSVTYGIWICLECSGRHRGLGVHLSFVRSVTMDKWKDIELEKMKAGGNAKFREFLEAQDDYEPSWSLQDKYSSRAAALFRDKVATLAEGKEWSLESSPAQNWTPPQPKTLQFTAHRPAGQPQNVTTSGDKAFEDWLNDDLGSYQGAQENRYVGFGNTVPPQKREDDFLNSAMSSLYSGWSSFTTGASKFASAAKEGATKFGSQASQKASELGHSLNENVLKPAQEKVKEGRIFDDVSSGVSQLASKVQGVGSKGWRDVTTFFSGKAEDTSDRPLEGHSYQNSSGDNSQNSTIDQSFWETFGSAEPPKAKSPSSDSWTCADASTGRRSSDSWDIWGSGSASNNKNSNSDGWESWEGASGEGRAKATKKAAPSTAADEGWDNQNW
# A number is an active result; n = inactive; x = no result shown. Only some compounds are listed: those with a hit (about 2.6% of all), similar ones and a draw of the others.
SMILES,SMARCA2 activ,ARFGAP1 inhibitor,esBAF inh,ASAP1 GAP inh,ARFGAP1 confirm
O=[N+]([O-])c1ccc(Sc2ccccc2)nc1,n,n,n,n,x
COc1ccc(N2CCN(C(=O)c3ccc(C(C)(C)C)cc3)CC2)cc1,n,28,n,n,n
COc1ccc(Cl)cc1-c1cc(C(=O)Nc2ccc(Br)cc2)[nH]n1,n,28.0,n,n,n
Cc1ccc(S(=O)(=O)N(C)C[C@@H]2Oc3ccc(NS(=O)(=O)c4cccs4)cc3CC(=O)N([C@@H](C)CO)C[C@H]2C)cc1,x,x,n,x,x
Cn1cnc(CCNC(=O)C[C@H]2CC[C@@H]3[C@H](COC[C@@H](O)CN3C(=O)Nc3ccccc3)O2)c1,x,x,n,x,x
CCOC(=O)/C(C#N)=C/c1c(Oc2cccc(C)c2)nc2ccccn2c1=O,n,n,n,n,x
C[C@H](NC(=O)C[C@@H]1C[C@@H]2c3cc(NC(=O)NC4CCCCC4)ccc3O[C@@H]2[C@H](CO)O1)c1ccccc1,x,x,n,x,x
C=CCOC(=O)c1ccc(N2CCN(c3ccccc3)CC2)nc1,n,40.3,n,n,n
COC(=O)c1cccc(Nc2nc(-c3cccnc3)nc3ccccc23)c1,n,43,n,n,53
O=C1/C(=C/c2ccco2)CCc2ccccc21,n,n,x,n,x
O=C(N[C@@H]1C=C[C@@H](CC(=O)N2CCc3ccccc3C2)O[C@@H]1CO)C1CCC1,x,x,n,x,x
CC(C)CCn1cnc2c(sc3nc4c(cc32)CSC(C)(C)C4)c1=O,n,n,x,n,x
O=C(OCC(=O)N1CCN(c2ccccc2)CC1)c1cnc(Cl)c(Cl)c1,n,n,x,n,x
O=Cc1c[nH]c2ccc(OCc3ccccc3)cc12,n,n,n,n,x
C[C@H](CO)N1C[C@H](C)[C@H](CN(C)Cc2cccnc2)Oc2ncc(-c3cccc(F)c3)cc2C1=O,x,x,n,x,x
O=C(NCc1ccco1)c1ccc(NC(=O)C2COc3ccccc3O2)cc1 (stereo not drawn),n,29,n,n,n
COc1ccc(-n2c(=S)[nH]c3cc(C(=O)Nc4ccc(F)cc4)ccc3c2=O)c(OC)c1,n,25,n,n,n
COc1ccc(NC(=O)c2cc3ccccc3cc2OC)cc1OC,n,n,x,n,x
CN1c2ccc(-c3ccc(F)cc3)cc2[C@H]2[C@H](CCN2C(=O)Cc2ccccn2)[C@@H]1CO,x,x,n,x,x
NCC[C@@H]1CC[C@@H](NC(=O)NC2CCCCC2)[C@H](CO)O1,x,x,n,x,x
O=C(Nc1ccc2c(c1)OCCO2)c1cccc(S(=O)(=O)N2CCCCC2)c1,n,n,n,n,x
O=C(Nc1nnc(CCc2ccccc2)s1)c1ccco1,n,n,n,n,x
COC(=O)c1ccc(Nc2nc(-c3ccncc3)nc3ccccc23)cc1,n,34,n,n,34
Cc1ccc2nc(SCC(=O)Nc3cccc(F)c3)nc(=O)n2c1,n,54,n,32,47
C[C@@H]1CN([C@@H](C)CO)C(=O)Cc2cc(NS(=O)(=O)c3cccs3)ccc2O[C@H]1CN(C)Cc1ccc(Oc2ccccc2)cc1,x,x,n,x,x
SMILES,SMARCA2 activ,ARFGAP1 inhibitor,esBAF inh,ASAP1 GAP inh,ARFGAP1 confirm
C[C@H]1CN([C@@H](C)CO)C(=O)c2cccc(NC(=O)C3CCOCC3)c2O[C@@H]1CN(C)S(=O)(=O)c1cn(C)cn1,x,x,n,x,x
C/C=C/c1cccc(-c2nc(C(=O)Nc3nccs3)cc3c2[C@@H](CCO)N(C(=O)NC(C)C)C3)c1,x,x,n,x,x
CCOC(=O)N1CCN(C(=O)CSc2nc(=O)n3cc(C)ccc3n2)CC1,n,40,x,n,38
CCCOC(=O)c1ccc(Oc2cn[nH]c2-c2ccc(OC)cc2O)cc1,n,30,n,n,n
COc1ccc(OC)c(C2C(C(=O)Nc3nc4ccccc4s3)=C(C)NC3=C2C(=O)CCC3)c1 (stereo not drawn),n,25,n,n,n
Cc1ccc2nc(SCC(=O)c3ccc(Cl)cc3)nc(=O)n2c1,n,27,n,n,50
Cc1ccc(CSc2ncnc3ccccc23)cc1,n,25,n,n,n
O=C(C[C@H]1C[C@H]2c3cc(NC(=O)C4CCC4)ccc3O[C@H]2[C@@H](CO)O1)NCc1ccncc1,x,x,n,x,x
Cc1nn(-c2ccccc2)c(N)c1N=Nc1cccc(S(=O)(=O)N2CCOCC2)c1,n,28.9,n,n,n
CO[C@@H]1CN(C)C(=O)c2ccc(NC(=O)C3CC3)cc2OC[C@@H](C)N(Cc2cccnc2)C[C@@H]1C,x,x,n,x,x
CCCNC(=O)Cn1cnc2sc(C(=O)N3CCN(c4ccc(F)cc4)CC3)c(C)c2c1=O,n,26,n,n,n
NC(=O)c1ccc(N=C2C(=O)Nc3ccc([N+](=O)[O-])cc32)cc1,n,37,x,40,n
COc1ccc(-n2nc(C(=O)NCC(=O)Nc3cccc(Cl)c3)c3ccccc3c2=O)cc1OC,n,28.3,n,n,24.9
O=C(C[C@H]1C[C@@H]2c3cc(NC(=O)C4CCC4)ccc3O[C@@H]2[C@H](CO)O1)NCCc1ccccc1,x,x,n,x,x
Cc1ccsc1C(=O)OCC(=O)N1CCOCC1,n,34.9,n,n,n
